A short description of assay [1]: Inhibition of gamma-secretase in CHO-APP cells assessed as amyloid beta-42 production using APP as substrate. In kind it is cell-based. Conditions: Cricetulus griseus.
The target of assay [2] is Presenilin-1 (Homo sapiens) (UniProt P49768). Description: Binding affinity to PS1 Carboxy-terminal fragment in human HeLa cell membrane at 20 nM after 1 hr by photo-affinity based Western blot analysis. In kind it is cell membranes. The essentials: (§1)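 HeLa membranes (800 μg in 1.2 mL PBS) incubated 1 h at 37 °C with probe at 20 nM, with or without 1 μM competitor GSI. Photoirradiated at ~350 nm for 30 min at 4 °C, then pelleted. Click with biotin-azide (0.1 mM), TCEP 1.0 mM, CuSO4 1.0 mM, TBTA 0.1 mM, 1 h at room temperature. Solubilized in RIPA, streptavidin pull-down, SDS-PAGE, Western blot with PS1-NTF, PS1-CTF or SPP antibodies.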
Background: A western blot detects proteins with antibodies after separation by electrophoresis.

For assay [3] the target is unchanged. Description: Binding affinity to PS1 Carboxy-terminal fragment in human HeLa cell membrane at 20 nM by photo-affinity in-gel fluorescence method. In kind it is cell membranes. The essentials: (§2)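 HeLa membranes photolabeled with probe at 20 nM, with or without 1 μM competitor GSI L458, then ~350 nm irradiation. Click reaction with TAMRA-azide, then acetone precipitation to remove excess reagent. Resolubilized in loading buffer, separated by SDS-PAGE, and scanned for in-gel fluorescence of PS1-NTF and PS1-CTF bands. Coomassie staining confirmed equal loading.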

For assay [4] the target is unchanged. Description: Binding affinity to PS1 N-terminal fragment in human HeLa cell membrane at 20 nM by photo-affinity in-gel fluorescence method. It is filed as cell membranes. The essentials: as §2
Assay [5] shares this target. Description: Binding affinity to PS1 Carboxy-terminal fragment in human HeLa cell membrane at 20 nM by photo-affinity in-gel fluorescence method in presence of GSI L458. In kind it is cell membranes. The essentials:
as §2

The subject of the next assay is HeLa. Description: Binding affinity to SPP in human HeLa cell membrane at 20 nM after 1 hr by photo-affinity based Western blot analysis. In kind it is cell membranes. The essentials: as §1
Assay [6] addresses Presenilin-1 (Homo sapiens) (UniProt P49768). Description: Binding affinity to PS1 N-terminal fragment in human HeLa cell membrane at 20 nM by photo-affinity in-gel fluorescence method in presence of GSI L458. In kind it is cell membranes. The essentials: as §2
The target is the same in assay [7]. As to the kind of experiment: Binding affinity to PS1 N-terminal fragment in human HeLa cell membrane at 20 nM after 1 hr by photo-affinity based Western blot analysis. In kind it is cell membranes. The essentials:
as §1

Assay [8] has the same target. Description: Binding affinity to PS1 N-terminal fragment in human HeLa cell membrane at 20 nM after 1 hr by photo-affinity-based Western blot analysis in presence of GSI L458. It is filed as cell membranes. The essentials:
as §1

Structures are written as SMILES. Activity calls are given as the source filed them. The calls are words filed in the database; no cut-off is given here.

Data on 5 molecules can be found in ChEMBL document CHEMBL2016511, “Development of clickable active site-directed photoaffinity probes for γ-secretase” (Bioorg Med Chem Lett, 2012).

As to `CC(C)C[C@H](NC(=O)[C@H](Cc1ccccc1)C[C@@H](O)[C@H](Cc1ccccc1)NC(=O)OC(C)(C)C)C(=O)N[C@@H](Cc1ccccc1)C(N)=O`, the IC50 in [1] amounted to 36 nM.

On to `CC(C)C[C@H](NC(=O)[C@H](Cc1ccccc1)C[C@@H](O)[C@H](Cc1ccccc1)NC(=O)OC(C)(C)C)C(=O)N[C@@H](Cc1ccc(C(=O)c2ccccc2)cc1)C(=O)NCCCCCNC(=O)CCCC[C@@H]1SC[C@@H]2NC(=O)N[C@@H]21`, for which the IC50 in assay [1] came to 30 nM.

Turning to `C#CCCCCNC(=O)[C@H](Cc1ccccc1)NC(=O)[C@H](CC(C)C)NC(=O)[C@H](Cc1ccccc1)C[C@@H](O)[C@H](Cc1ccccc1)NC(=O)c1ccc(C(=O)c2ccccc2)cc1`, the outcome (in assay [2]; in assay [3]; in [5]; in the assay on HeLa; in assay [6]; in [8]) was inactive. For the same molecule, the result in [4] and in assay [7] was Active. The IC50 in [1] is 1000 nM.

Consider `C#CCCCCNC(=O)[C@H](Cc1ccc(C(=O)c2ccccc2)cc1)NC(=O)[C@H](CC(C)C)NC(=O)[C@H](Cc1ccccc1)C[C@@H](O)[C@H](Cc1ccccc1)NC(=O)OC(C)(C)C`, for which the result (in assay [2]; in assay [3]; with HeLa) was Active. Besides, the outcome in [4], in assay [5], in assay [6] and in assay [7] was inactive. Also, the IC50 in assay [1] came to 4 nM.

Consider `CC(C)C[C@H](NC(=O)[C@H](Cc1ccccc1)C[C@@H](O)[C@H](Cc1ccccc1)NC(=O)c1ccc(C(=O)c2ccccc2)cc1)C(=O)N[C@@H](Cc1ccccc1)C(=O)NCCCCCNC(=O)CCCC[C@@H]1SC[C@@H]2NC(=O)N[C@@H]21`, for which the concentration for half-maximal inhibition (IC50) in [1] stood at 817 nM. For the same molecule, in [7], the result was Active. For the same molecule, in assay [8], the result was inactive.

As a reminder, the IC50 is the concentration at which inhibition is half-maximal.
